TRPC6 inhibitor: mouse TRPC6 channel inhibitors, primary screen, cell-based, HEK293, membrane potential dye | ACh-evoked depolarization; hits give low values | B-score at 10 µM | 310,000 tested, 1.1% active | AID 2553, 2010;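 active means B-score under library mean minus 3 SD, initial fluorescence not abnormally high, positive integrated signal ratio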;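 further: B-score derived from integrated fluorescence ratio over the kinetic read; more negative B-score means stronger inhibition of depolarization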
TRPC4 agonist: activators of mouse TRPC4 channel, primary screen, Fluo4 calcium, HEK293 TRPC4beta/mu-opioid cells. Short transient receptor potential channel 4 (Mus musculus), Q9QUQ5. Fluo4 calcium fluorescence; hits give high values. B-score at 10 µM. 310,000 tested, 0.49% active;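 active means B-score above 5 SD of library B-scores, and initial fluorescence ratio not above library mean plus 5 SD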;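 further: positive B-score marks a calcium rise read as TRPC4 activation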
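Technique: kinetic Fluo4 calcium fluorescence; Test system: TRPC4beta and mu-opioid receptor HEK293 stable cells; Measure: B-scored integrated calcium fluorescence ratio; Benchmarks: low control buffer alone, high control maximal DAMGO; Schedule: 45 min room-temperature Fluo4 loading, 110 s read.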
Kir21 inh: inhibitors of mouse Kir2.1 inward-rectifier potassium channel; Inward rectifier potassium channel 2 (Mus musculus), P35561; HEK293-Kir2.1, FluxOR thallium flux fluorescence; hits give low values; B-score at 10 µM; 310,000 tested, 0.85% active;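 active means fluorescence ratio B-score at or below minus 3 SD of library scores, with starting-brightness B-score within 2 SD, cut at about -4.2 in these data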;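 further: channel flux triggered by added potassium and thallium sulfate stimulus; B-score of peak minus minimum fluorescence over baseline after thallium stimulus; more negative B-score means stronger Kir2.1 block with less thallium influx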
TRPC4 potent: positive allosteric modulators of TRPC4, primary screen, cell-based, mouse TRPC4beta, HEK293 mu-opioid, Fluo-4 calcium; AID 2227, 2009; DAMGO EC20, Fluo-4 Ca2+ flux; hits give high values; 310,000 tested, 0.42% active; B-score at 10 µM;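 active means B-score of calcium response area above 5 SD of library B-scores, with initial fluorescence ratio within 5 SD of library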;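 further: B-score of integrated fluorescence ratio over time as area under calcium response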
TRPC4 block: inhibitors of mouse TRPC4 channel, primary screen, Fluo4 calcium, HEK293 TRPC4beta/mu-opioid cells; B-score at 10 µM; DAMGO-evoked Fluo4 calcium flux; hits give low values; 300,000 tested, 0.39% active;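 active means B-score over 3 SD under the library average, no early fluorescence shift, positive overall ratio signal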
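Assay system: Stable TRPC4beta/mu-opioid receptor HEK293 cells | Reagent: DAMGO in two steps, submaximal then maximal | Compound dosing: Single concentration per test compound | Signal: Fluo4 Ca2+ flux fluorescence | Evaluation: Per-well B score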
TRPC6 activator: mouse TRPC6 channel activators, primary screen, cell-based, HEK293, membrane potential dye; B-score at 10 µM; HEK293-TRPC6 membrane potential dye fluorescence; hits give high values; 310,000 tested, 0.13% active; Short transient receptor potential channel 6 (Mus musculus), Q61143; AID 2550, 2010;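 active means B-score of the integrated fluorescence ratio above library mean plus 3 SD, and starting fluorescence ratio within library mean plus 5 SD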;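 further: higher score means more depolarization so channel activation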
TRPC4 sel inh 2: mouse TRPC4 off-target activity of TRPC6 inhibitors, second screen; shares compounds with TRPC6 inhibitor; HEK293 TRPC4/MOR, membrane potential dye fluorescence; channel activated by saturating DAMGO dose; inhibition, % at 10 µM; 920 tested, 42% active; AID 2776;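 active means compounds whose fluorescence signal differed from control wells by over 3 SD, either direction, in both duplicate plates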
TRPC4 spec: mouse TRPC4 modulation by TRPC6 hits, confirmation, selectivity assay for TRPC6 inhibitor project, cell-based, HEK293 TRPC4/mu-opioid, membrane potential dye; shares compounds with TRPC6 inhibitor; membrane potential fluorescence; activity change, negative = inhibition, % at 10 µM; 920 tested, 61% active; AID 2777, 2010;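 active means rise or fall in signal beyond 3 SD of buffer-only wells in both replicate plates, either sign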;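 further: integrated kinetic ratio of fluorescence range over baseline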
HEK293 MPD ctr 2-1: nonspecific membrane potential effects, parental HEK293, confirmation, counter-screen for TRPC6 inhibitor project, cell-based, second counter screen. shares compounds with TRPC6 inhibitor. parental HEK293 membrane potential dye fluorescence; maximal acetylcholine challenge after compound addition. signal change vs control, % at 10 µM. 920 tested, 31% active;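 active means membrane potential signal moving either way by over 3 SD of the maximum-effect control, in both duplicate plates, meaning non-specific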
HEK293 MPD ctr-1: membrane potential modulation in parental HEK293, confirmation, counter-screen for TRPC6 inhibitor project, cell-based | AID 2780, 2010 | parental HEK293 membrane potential dye fluorescence | 920 tested, 60% active | shares compounds with TRPC6 inhibitor | membrane potential signal change, % at 10 µM;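 active means membrane potential signal shifting up or down by more than 3 SD of buffer-only wells, on both duplicate plates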
HEK293 MPD ctr-2: parental HEK293 membrane potential modulation, confirmation, counter-screen for TRPC6 modulator project, cell-based; membrane potential dye fluorescence; shares compounds with TRPC6 inhibitor; membrane potential signal change, % at 10 µM; 2,400 tested, 51% active;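 active means membrane potential signal moves up or down beyond 5 SD from buffer-only wells, on both duplicate plates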
HEK293 MPD ctr 2-2: second check of TRPC6 modulator effects in parental HEK293 cells | shares compounds with TRPC6 inhibitor | membrane potential dye fluorescence; after compound, maximal acetylcholine stimulation | inhibition, % at 10 µM | 2,400 tested, 14% active | AID 488926;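 active means membrane potential signal drops by more than 5 SD from the mean control signal, in both duplicate plates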;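 further: plate controls were acetylcholine ECmax control wells for no effect and buffer only wells for full effect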
TRPC4/MOR mod: TRPC4 modulation by TRPC6 hit compounds, confirmation, selectivity assay for TRPC6 modulator project, cell-based, HEK293 TRPC4/mu-opioid, membrane potential dye, mouse | shares compounds with TRPC6 inhibitor | membrane potential fluorescence | percent change from control (negative = decrease, positive = increase), % at 10 µM | 2,400 tested, 69% active | AID 488927, 2010;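 active means membrane potential signal moved up or down beyond 5 SD of buffer control wells, in both duplicate plates, actives on both sides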;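 further: plate controls were assay buffer wells for no effect and DAMGO maximal-effect wells for full effect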
TRPC4 ctr inh 2: second check of whether TRPC6 modulators also affect mouse TRPC4; AID 488928; shares compounds with TRPC6 inhibitor; 2,400 tested, 55% active; HEK293 TRPC4/mu-opioid, membrane potential dye fluorescence; stimulated with maximal-effect DAMGO; inhibition, % at 10 µM;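 active means drop in membrane potential signal beyond 5 SD of the control wells in both duplicate plates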;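 further: TRPC4 counter screen for TRPC6 hits run under conditions tuned for TRPC6 not TRPC4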
TRPC6 inh conf: mouse TRPC6 channel inhibitors, confirmation, HEK293 cells, membrane potential dye, duplicate | shares compounds with TRPC6 inhibitor | ACh-evoked depolarization | inhibition, % at 10 µM | 3,300 tested, 43% active | AID 488960, 2010;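 active means fluorescence ratio falls more than 5 SD below the full-stimulation control mean, in both duplicate runs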;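 further: integrated fluorescence ratio of peak minus minimum over baseline after agonist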
TRPC6 act confirm: mouse TRPC6 channel activators, confirmation, HEK293 cells, membrane potential dye, duplicate; shares compounds with TRPC6 inhibitor; activation, % at 10 µM; 2,800 tested, 11% active; HEK293-TRPC6 membrane potential dye fluorescence, FDSS; AID 488961, 2010;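 active means ratio signal rise beyond 5 SD above unstimulated control wells' mean, seen in both duplicate runs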;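 further: plate controls were buffer EC0 wells for no effect and acetylcholine ECmax response for full effect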
Numbers without * were called inactive. Compounds with a hit are over-represented: about 2.9% of the library has one in this group of screens.

Cc1cc(C)n(-c2nc(NCCCN(C)C)c3c4c(sc3n2)CCCC4)n1 was read as TRPC6 inhibitor -7.1*, TRPC4 agonist inactive, Kir21 inh -1.9, TRPC4 potent inactive, TRPC4 block inactive, TRPC6 activator inactive, TRPC4 sel inh 2 66%*, TRPC4 spec inactive, HEK293 MPD ctr 2-1 inactive, HEK293 MPD ctr-1 inactive, TRPC6 inh conf 57%* and TRPC6 act confirm inactive.
For O=S(=O)(Nc1nc2ccccc2nc1Nc1ccc(N2CCOCC2)cc1)c1cc(Cl)ccc1Cl the results were TRPC6 inhibitor -6.7*, TRPC4 agonist inactive, Kir21 inh 1.2, TRPC4 potent inactive, TRPC4 block inactive, TRPC6 activator inactive, TRPC4 sel inh 2 78%*, TRPC4 spec -10%*, HEK293 MPD ctr 2-1 inactive, HEK293 MPD ctr-1 -241%*, TRPC6 inh conf inactive and TRPC6 act confirm inactive.
Screening NCCc1ccc(O)c(O)c1 returned TRPC6 inhibitor -5.3*, TRPC4 agonist inactive, Kir21 inh -0.17, TRPC4 potent inactive, TRPC4 block inactive, TRPC6 activator inactive, HEK293 MPD ctr-2 inactive, HEK293 MPD ctr 2-2 inactive, TRPC4/MOR mod inactive, TRPC4 ctr inh 2 inactive, TRPC6 inh conf inactive and TRPC6 act confirm inactive.
For Cc1cccc(OCCCCN2CCNCC2)c1 the results were TRPC6 inhibitor inactive, TRPC4 agonist inactive, Kir21 inh -2.2, TRPC4 potent inactive, TRPC4 block inactive and TRPC6 activator inactive.
Screening CCCC(CCC(=O)NC1CCCCC1)C(=O)O (centres undefined) returned TRPC6 inhibitor inactive, TRPC4 agonist inactive, Kir21 inh 0.13, TRPC4 potent inactive, TRPC4 block inactive and TRPC6 activator inactive.
Screening O=C(COC(=O)C1(c2ccc(F)cc2)CCCC1)N1CCOCC1 returned TRPC6 inhibitor inactive, TRPC4 agonist inactive, Kir21 inh -1.4, TRPC4 potent inactive, TRPC4 block inactive and TRPC6 activator inactive.
`CC(C)c1ccc(C(=O)N(c2ccccn2)C(C)c2ccco2)cc1` (centres undefined) gave TRPC6 inhibitor inactive, TRPC4 agonist inactive, Kir21 inh -0.39, TRPC4 potent inactive, TRPC4 block inactive and TRPC6 activator inactive.
N#CC(c1cccc(Cl)c1)c1ccc2c(C(F)(F)F)cc(C(F)(F)F)nc2n1 (centres undefined) was read as TRPC6 inhibitor -10*, TRPC4 agonist inactive, Kir21 inh -1.4, TRPC4 potent inactive, TRPC4 block inactive, TRPC6 activator inactive, TRPC4 sel inh 2 inactive, TRPC4 spec 0.8%*, HEK293 MPD ctr 2-1 inactive, HEK293 MPD ctr-1 0.4%*, TRPC6 inh conf 75%* and TRPC6 act confirm inactive.
`COc1ccccc1/C=C1\SC(=S)N(CCC(=O)N2CCN(C)CC2)C1=O` gave TRPC6 inhibitor -5.3*, TRPC4 agonist inactive, Kir21 inh 0.03, TRPC4 potent inactive, TRPC4 block inactive, TRPC6 activator inactive, HEK293 MPD ctr-2 inactive, HEK293 MPD ctr 2-2 inactive, TRPC4/MOR mod inactive, TRPC4 ctr inh 2 44%*, TRPC6 inh conf inactive and TRPC6 act confirm inactive.
Screening NC(=O)C1=C[C@@H](c2ccc(C(F)(F)F)cc2)C[C@@H](OCc2ccc(CO)cc2)O1 returned TRPC6 inhibitor inactive, TRPC4 agonist inactive, Kir21 inh -1.8, TRPC4 potent inactive, TRPC4 block inactive and TRPC6 activator inactive.
`O=C(N/N=C/c1cccnc1)C1CCCN(S(=O)(=O)c2ccccc2)C1` (centres undefined) gave TRPC6 inhibitor inactive, TRPC4 agonist inactive, Kir21 inh -1.4, TRPC4 potent inactive, TRPC4 block inactive and TRPC6 activator inactive.

Source: PubChem BioAssay
